Rce1 inhib: yeast Ras-converting enzyme inhibition. actives 0.27% (n = 290,000). yeast membranes, quenched prenylated peptide cleavage fluorescence. Q03530. calls only;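 active = fall in fluorescence gain of 50% or more versus controls, with final raw signal at or below 3038400; inconclusive = same 50% fall but final raw signal above 3038400; inactive = fall in fluorescence gain under 50%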;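 note: plate controls were neutral control wells for no effect and wells lacking membranes for full effect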
Target sequence (Q03530 whole entry, looked up): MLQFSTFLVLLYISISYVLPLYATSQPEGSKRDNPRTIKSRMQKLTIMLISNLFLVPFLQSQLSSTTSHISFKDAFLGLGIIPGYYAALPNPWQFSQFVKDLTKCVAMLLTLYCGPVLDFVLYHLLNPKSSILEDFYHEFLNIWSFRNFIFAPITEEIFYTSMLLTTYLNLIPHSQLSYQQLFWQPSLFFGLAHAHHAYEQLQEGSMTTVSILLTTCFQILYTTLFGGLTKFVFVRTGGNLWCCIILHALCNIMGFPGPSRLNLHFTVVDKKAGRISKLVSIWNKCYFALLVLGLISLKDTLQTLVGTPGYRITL
Vif imaging: blocks HIV Vif function. inhibition, % at 7.49 µM. HEK293T cells, Vif self-association by quenched fluorescence, imaging, 24 h. actives 0.35% (n = 340,000); in the data active = inhibition above about 50%, passing the limit was not always enough; inconclusive = no clear call, values can overlap the other calls; inactive = below about 31%
Runt-SMMHC FRET: blocks binding of human RUNX1 Runt domain to CBFb-SMMHC; Q01196+Q13951; Cerulean-Runt/Venus-CBFb-SMMHC FRET ratio 530/480, 1 h; inhibition, % at 20 µM; actives 0.74% (n = 220,000); AID 1434;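 active = mean inhibition across duplicate retests at 20 µM reaching about 50%, limit read from the data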;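 note: 0% = DMSO wells and 100% = wells with excess untagged CBFb-SMMHC; inhibitors lower the FRET ratio by blocking Runt binding to CBFb-SMMHC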
Runt-CBFb FRET: Runt domain-CBFb interaction inhibition | Q01196+Q13951 | Cerulean-Runt/Venus-CBFb FRET ratio 530/480, 1 h | inhibition, % at 20 µM | actives 0.46% (n = 220,000);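 active = inhibition over about 50% at 20 µM in the single-dose screen, limit read from the data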;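 note: 0% = DMSO wells and 100% = excess unlabeled CBFb competitor control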
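Measured by: fluorescence energy transfer, 422 nm excitation, 530/480 nm emission; Assay system: Cerulean-Runt domain; Medium: Tris pH 7.5 buffer with BSA; Measure: loss of energy transfer signal; Controls: 5 µM unlabeled CBFb as full-inhibition high control; Incubation: protein complex preformed 1 h, compound exposure 1 h, room temperature, dark.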
RanGTP-Impb inh: disruptors of Ran-importin-beta complex formation – biochemical, FRET, CFP-Ran, YFP-importin-beta, homogeneous, primary screen; cell-free CFP-Ran/YFP-importin-beta FRET ratio; inhibition, % (no concentration beside the values); actives 1.1% (n = 300,000); AID 2216;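 active = more than half of the replicate wells show a fall in the fluorescence ratio signal beyond about 16%, limit read from the data, passing the limit was not always enough; inconclusive = exactly half of the replicate wells pass the set limit; inactive = fewer than half of replicates pass the limit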;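 note: 0% = DMSO wells and 100% = Ran loaded with GDP instead of GTP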
* marks the source's active call; other numbers are inactive results; i = inactive; ? = inconclusive; . = no result shown; + = active, no number. Rows were chosen to be rich in hits. Some 1.7% of all compounds tested hit in one or more screens of this group.

SMILES | Rce1 inhib | Vif imaging | Runt-SMMHC FRET | Runt-CBFb FRET | RanGTP-Impb inh
O=C1/C(=C/c2ccc(O)c(O)c2)Oc2cc(O)ccc21 | . | 41 | 55* | -81 | .
CCOc1ccc2cc(C(=O)NCc3ccccc3)c(=N)oc2c1 | i | -11 | . | . | 5
O=C(NC1CC1)c1ccc2c(c1)N(Cc1ccccc1)CCS2 | + | -9 | . | . | 0
C=CCn1c(=N)c(C(=O)OC)cc2c(=O)n3cccc(C)c3nc21 | . | . | 58* | 52* | .
O=P(c1ccccc1)(c1ccccc1)C(O)c1ccc(Br)cc1 (stereo unspecified) | . | -5 | . | . | -1
CCOc1ccc2ccccc2c1C1NC(=O)N(C)C(C)=C1C(=O)OCCOC (stereo unspecified) | i | -2 | . | . | 96*
COc1ccccc1N1C(=O)C2C(C(=O)c3ccccc3)=NN(c3ccccc3OC)C2C1=O (stereo unspecified) | i | -10 | -148 | -99 | -47
COc1ccc(C(=O)/C=C/NCc2ccc(C)cc2)cc1 | i | . | . | . | 25*
CCOC(=O)[C@@H]1CSCCS(=O)(=O)N1Cc1ccccc1Br | . | -1 | . | . | .
CC(C)CNC(=O)COc1cccc(C(=O)NCc2ccccc2)c1 | + | . | -2 | -1 | 1
Cc1c(C=O)c2ccccn2c1C(=O)c1cccs1 | i | -5 | 87* | 61* | 1
Cc1sc(NC(=S)NC(=O)CCc2ccccc2)c(C(N)=O)c1C | . | 125* | 2 | 29 | .
CCO[C@H]1OC(C(=O)Nc2ccccc2)=C[C@@H](c2csc3ccccc23)[C@@H]1CCCO | + | -4 | 0 | -1 | 8
c1ccc(N2N=C(c3cccs3)CC2c2ccco2)cc1 (stereo unspecified) | i | 1 | 82* | 32 | 1
CC1Cn2c(nc3sc4c(c3c2=O)CC(C)(C)OC4)N1CCO (stereo unspecified) | i | -1 | . | . | 0
COc1ccc(OC)c(-c2nn(-c3ccccc3)cc2C(=O)NCC(c2ccco2)N2CCCC2)c1 (stereo unspecified) | . | 54* | . | . | .
C[C@H](NC(=O)COc1ccc(Cl)cc1)C(=O)N1CCC2(CC1)NCCc1[nH]cnc12 | i | 12 | . | . | 1
CC(C)(C)NCCOc1ccc2ccccc2c1 | i | -1 | -4 | 2 | 32*
O=C(NCC(=O)N(c1cccnc1)C(C(=O)NC1CCCCC1)c1ccccc1F)c1ccco1 (stereo unspecified) | i | 11 | . | . | -2
Cc1ccc(S(=O)(=O)/C(C#N)=C/c2c[nH]c3ccccc23)cc1 | i | -2 | 34 | 12 | ?
CCOC(=O)N1CCN(c2nc(-c3ccccc3)c3cc(C)ccc3n2)CC1 | i | -9 | . | . | 18*
O=C1Nc2ccccc2N(O)N1c1ccc(Cl)cc1 | . | -4 | 1 | 1 | 7
Cc1nnc2ccc(-c3ccc(NS(=O)(=O)c4ccc(Cl)s4)cc3)nn12 | . | 93* | . | . | .
CNc1c(NS(=O)(=O)c2ccc(F)c(Cl)c2)c(=O)oc2ccccc12 | i | 10 | . | . | -3
CC(C)C(=O)N=C1SC2CS(=O)(=O)CC2N1Cc1ccccc1 (stereo unspecified) | i | 55* | 1 | -2 | 0
SMILES | Rce1 inhib | Vif imaging | Runt-SMMHC FRET | Runt-CBFb FRET | RanGTP-Impb inh
O=C(NCc1ccco1)C1CCN(C(=O)c2ccc([N+](=O)[O-])cc2)CC1 | i | 4 | . | . | 7
Cc1cc(C)n2nc(CC(=O)NNC(=O)c3ccccc3Cl)nc2n1 | i | 8 | . | . | 0
COC(=O)[C@H]1[C@H]2C[C@@H]3c4[nH]c5cc(OC)ccc5c4CCN3C[C@H]2C[C@@H](OC(=O)c2cc(OC)c(OC)c(OC)c2)[C@@H]1OC | . | 0 | . | . | .
CCOC(=O)C1CCN(c2cc(=O)n(-c3ccccc3Cl)c(=O)[nH]2)CC1 | i | . | 0 | -1 | 59*
COc1ccccc1CNC(=O)CN1C(=O)c2cccc(N)c2C1=O | i | 12 | . | . | 27*
Cc1ccc(NC(=O)CCn2cc(C(F)(F)F)ccc2=O)cc1 | i | -4 | -2 | -1 | -2
CC1=CC(C)(C)n2c(O)c(N=N)c3cc(C)cc1c32 | i | -4 | 0 | -3 | -4
O=C(Nc1nccs1)C1CCCN1/C=C/C(=O)C(F)(F)F (stereo unspecified) | i | -13 | . | . | 4
CCOC(=O)C1=CN(CC2CCCO2)C=C(C(=O)OCC)C1c1ccccc1C(F)(F)F (stereo unspecified) | i | -6 | 91* | 109* | 5
Nc1[nH]c(=O)nc(Nc2ccccc2)c1N=O | i | 12 | . | . | 38*
Cc1cc(=O)oc2cc(NS(=O)(=O)c3ccccc3)ccc12 | i | 1 | 91* | 38 | 3
CCC1=NN(C(=O)Cc2ccc([N+](=O)[O-])cc2)C(O)(c2ccncc2)C1 (stereo unspecified) | i | -8 | -2 | -2 | 18*
Cc1ccc(C(=O)N/C(=C\c2sccc2C)C(=O)NCc2ccncc2)cc1 | i | 0 | 3 | 2 | 2
COc1ccc(-c2ccc(C#N)c(SCC(=O)NC3CC3)n2)cc1OC | i | 78* | -1 | 0 | 4
O=C(Cc1ccccc1)N/N=C/C=C/c1ccccc1[N+](=O)[O-] | i | -7 | -1 | 0 | -1
Nc1ccc2c(c1)C(=O)CCC2 | . | -2 | . | . | .
COC(=O)c1cc(C)nc(N)c1C#N | i | 3 | 10 | 9 | 2
COCCN(C(=O)CCC(=O)Nc1nccs1)C(C(=O)NC(C)(C)C)c1ccc(C)cc1 (stereo unspecified) | i | 84* | . | . | 1
O=c1cc(-c2ccccc2)[nH]n1-c1nc2ccccc2[nH]1 | i | 4 | 17 | 12 | 26*
COc1ccc(-n2c(=S)[nH]c3cc(C(=O)Nc4ccc(F)cc4)ccc3c2=O)c(OC)c1 | i | -6 | . | . | 1
CCN(/N=C/c1ccc(Cl)cc1)c1cc(=O)n(C)c(=O)[nH]1 | i | -1 | 8 | 4 | 4
CCOC(=O)c1c(C)[nH]c(C(=O)OCC(=O)Nc2cc(C)ccc2OC)c1C | i | -3 | 4 | 1 | -3
COC(=O)C1=C(C)N=C2SC(C#N)=C(N)N2C1c1ccc(OC)cc1 (stereo unspecified) | i | 3 | -19 | -6 | 21*
CC1(C)CC2CC(C)(CN2S(=O)(=O)c2cccc(C(N)=O)c2)C1 (stereo unspecified) | . | -6 | . | . | .
FC(F)(F)c1cccc(-c2nc3nc(Cl)c(Cl)nc3[nH]2)c1 | i | -9 | 43 | 21 | 43*
SMILES | Rce1 inhib | Vif imaging | Runt-SMMHC FRET | Runt-CBFb FRET | RanGTP-Impb inh
CCc1nc2c(OCCc3cccc(OC)c3)cccn2c1N(C=O)Cc1ccccc1 | . | -7 | . | . | .
Cc1ccc(S(=O)(=O)NCCC(=O)NCC(c2cccs2)N2CCOCC2)cc1 (stereo unspecified) | i | -11 | . | . | 2
CCOC(=O)C1CCCN(Cc2ccc(OC)cc2OC)C1 (stereo unspecified) | i | 55* | 1 | -2 | 4
COc1ccccc1-c1noc2c1C(=O)NCC2 | . | -7 | . | . | .
CN(C)CCCN(Cc1ccccc1)C(=S)Nc1ccc(OC(F)F)cc1 | i | 3 | 3 | -1 | 18*
CCC(CC)c1nn2c(N)c(/C=C3\C=Nc4ccccc43)c(=O)nc2s1 | i | 6 | 10 | -2 | -2
CCOC(=O)C1=C(CSc2nc3c(cc2C#N)CN(C)CC3)OC(N)=C(C#N)C1c1ccccc1 (stereo unspecified) | i | -4 | 104* | 45 | 32*
O=C(C1=C[C@@H](C2CC2)C[C@@H](OCc2ccc(CO)cc2)O1)N1CCN(Cc2ccccc2)CC1 | + | 14 | -2 | -4 | -2
